Legend:
[1] = Verinurad plasma pharmacokinetics, Phase I single and multiple dose study; format: in vivo, human; conditions: for AUC(0-t): AUC0–24, Japanese subjects; for half-life: t1/2, Japanese subjects
Method in brief: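 Oral modified-release tablets were given once as a single dose on day 1 (fasted overnight ≥10 h) and day 6 (after a moderate-fat breakfast), then daily fed through day 12. Serial plasma was sampled to 72 h on days 1 and 12, to 24 h on day 6, and predose on days 8–11. Samples were stored at −70°C. Cmax and AUC0–24 came from noncompartmental analysis, with comparisons as geometric mean ratios.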

[2] = system: urinary excretion of uric acid; test: Pharmacodynamics: urinary uric acid excretion; format: in vivo, human; conditions: for CLUR0–24 / FEUA0–24: mean (95% CI); for percent change from baseline in AeUR over 0–6 hours: non-Asian subjects
Method in brief: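 Total-catch urine was collected at 6- or 12-h intervals from predose to 72 h after dosing on days 1 (fasted ≥10 h, no food 4 h postdose) and 12, and to 24 h on day 6 (fed). Urine uric acid, urine creatinine and serum creatinine were measured. CLUR0–24 = urinary uric acid amount ÷ urate AUC0–24. FEUA0–24 = CLUR0–24 ÷ creatinine clearance × 100.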

[3] = Japanese subjects, 15 mg single dose, fed (day 6) vs fasted (day 1)
[4] = Japanese subjects, across the dose groups 2.5–15 mg, fed vs fasted
[5] = male, human, plasma, oral, 5 mg, 5 mg once daily multiple doses, fed, day 12, geometric mean (95% CI)
[6] = male, human, plasma, oral, 10 mg, 10 mg once daily multiple doses, fed, day 12, geometric mean (95% CI)
[7] = male, human, plasma, oral, 15 mg, 15 mg once daily multiple doses, fed, day 12, geometric mean (95% CI)
[8] = multiple verinurad 10 mg doses, fed
[9] = Japanese subjects, 2.5 mg multiple dose, fed
[10] = Japanese subjects, 2.5 mg single dose, fasted
[11] = Japanese subjects, 2.5 mg single dose, fed
[12] = Japanese subjects, 5 mg multiple dose, fed
[13] = Japanese subjects, 5 mg single dose, fasted
[14] = Japanese subjects, 5 mg single dose, fed
[15] = Japanese subjects, 10 mg multiple dose, fed
[16] = Japanese subjects, 10 mg single dose, fasted
[17] = Japanese subjects, 10 mg single dose, fed
[18] = Japanese subjects, 15 mg multiple dose, fed
[19] = Japanese subjects, 15 mg single dose, fasted
[20] = Japanese subjects, 15 mg single dose, fed
[21] = Non-Asian subjects, 10 mg multiple dose, fed
[22] = Non-Asian subjects, 10 mg single dose, fasted
[23] = Non-Asian subjects, 10 mg single dose, fed

Question: With `CC(C)(Sc1ccncc1-c1ccc(C#N)c2ccccc12)C(=O)O` [verinurad] as the compound, how does the “Rac, accumulation ratio (day 12/day 6), AUC0–24” value ([1]; Japanese subjects, 10 mg, fed) read?
Answer: The value was 0.886 (0.679–1.16).

Question: And the “Rac, accumulation ratio (day 12/day 6), Cmax” value ([1]; Japanese subjects, 10 mg, fed)?
Answer: The value was 1.14 (0.774–1.64).

Question: And the “AUC0–24” value ([1]; Japanese subjects, 15 mg single dose, fed, day 6, geometric mean (95% CI))?
Answer: The value was 239 (137–416) ng·h/mL.

Question: What about the “GMR AUC0–24 (day 6/day 1)” value [1, 3] of the same compound?
Answer: Its value is 107 (89.1–128) %.

Question: And the “GMR AUC0–∞ (day 6/day 1)” value [1, 3]?
Answer: Its value is 100 (83.1–120) %.

Question: What about the “GMR Cmax (day 6/day 1)” value [1, 3] of the same compound?
Answer: The value was 112 (90.6–139) %.

Question: And the “Rac, accumulation ratio (day 12/day 6), AUC0–24” value ([1]; Japanese subjects, 15 mg, fed)?
Answer: Its value is 1.20 (0.979–1.46).

Question: What about the “Rac, accumulation ratio (day 12/day 6), Cmax” value ([1]; Japanese subjects, 15 mg, fed) of the same compound?
Answer: The value was 1.09 (0.823–1.44).

Question: And the “effect of moderate-fat meal on plasma AUC0–∞ (increase)” value [1, 4]?
Answer: Its value is 0%–97%.

Question: What about the “effect of moderate-fat meal on plasma Cmax (increase)” value [1, 4] of the same compound?
Answer: The value was 0%–26%.

Question: And the “AUC0–24” value ([1]; Japanese, 10 mg single dose, fasted, geometric least square mean)?
Answer: The value was 93.4 ng·h/mL.

Question: What about the Cmax ([1]; Non-Asian, 10 mg single dose, fed, geometric least square mean) of the same compound?
Answer: The Cmax was 15.4 ng/mL.

Question: What about the AUC(0-t) [1, 5] of the same compound?
Answer: Its AUC(0-t) is 80.9 ng·h/mL.

Question: And the Cmax ([1]; male, human, plasma, oral, 5 mg, Cmax, Japanese subjects, 5 mg once daily multiple doses, fed, day 12, geometric mean (95% CI))?
Answer: Its Cmax is 11.5 ng/mL.

Question: And the half-life [1, 5]?
Answer: Its half-life is 7.85 h.

Question: And the AUC(0-t) [1, 6]?
Answer: Its AUC(0-t) is 173 ng·h/mL.

Question: What about the Cmax ([1]; male, human, plasma, oral, 10 mg, Cmax, Japanese subjects, 10 mg once daily multiple doses, fed, day 12, geometric mean (95% CI)) of the same compound?
Answer: The Cmax was 24.9 ng/mL.

Question: What about the Tmax ([1]; male, human, plasma, oral, 10 mg, Tmax, Japanese subjects, 10 mg once daily multiple doses, fed, day 12, median (range)) of the same compound?
Answer: The Tmax was 4.5 h.

Question: What about the half-life [1, 6] of the same compound?
Answer: Its half-life is 6.93 h.

Question: And the AUC(0-t) [1, 7]?
Answer: Its AUC(0-t) is 286 ng·h/mL.

Question: And the Cmax ([1]; male, human, plasma, oral, 15 mg, Cmax, Japanese subjects, 15 mg once daily multiple doses, fed, day 12, geometric mean (95% CI))?
Answer: Its Cmax is 41.5 ng/mL.

Question: And the half-life [1, 7]?
Answer: The half-life was 9.79 h.

Question: And the “AUC higher in Japanese vs non-Asian subjects” value [1, 8]?
Answer: Its value is 23%.

Question: And the “Cmax higher in Japanese vs non-Asian subjects” value [1, 8]?
Answer: Its value is 38%.

Question: And the “CLUR0–24” value [2, 9]?
Answer: Its value is 12.2 (10.3–14.2) mL/min.

Question: What about the “FEUA0–24” value [2, 9] of the same compound?
Answer: The value was 7.57 (6.74–8.41) %.

Question: And the “CLUR0–24” value [2, 10]?
Answer: The value was 7.82 (6.90–8.74) mL/min.

Question: What about the “FEUA0–24” value [2, 10] of the same compound?
Answer: The value was 7.72 (6.01–9.43) %.

Question: What about the “CLUR0–24” value [2, 11] of the same compound?
Answer: The value was 11.4 (9.74–13.0) mL/min.

Question: And the “FEUA0–24” value [2, 11]?
Answer: Its value is 7.75 (6.80–8.70) %.

Question: And the “percent change from baseline in AeUR, 0–6 hour interval” value (“percent change … 0–6 hour interval” for short) ([2]; Japanese subjects, 2.5 mg, day 1 (fasted))?
Answer: The value was 18%.

Question: What about the “percent change … 0–6 hour interval” value ([2]; Japanese subjects, 2.5 mg, day 6 (fed)) of the same compound?
Answer: Its value is 62%.

Question: And the “percent change … 0–6 hour interval” value ([2]; Japanese subjects, 2.5 mg, day 12 (steady-state, fed))?
Answer: Its value is −17%.

Question: What about the “CLUR0–24” value [2, 12] of the same compound?
Answer: The value was 13.7 (9.35–18.1) mL/min.

Question: What about the “FEUA0–24” value [2, 12] of the same compound?
Answer: Its value is 14.5 (9.93–19.1) %.

Question: And the “CLUR0–24” value [2, 13]?
Answer: The value was 10.9 (8.88–12.9) mL/min.

Question: What about the “FEUA0–24” value [2, 13] of the same compound?
Answer: Its value is 9.05 (7.20–10.9) %.

Question: And the “CLUR0–24” value [2, 14]?
Answer: Its value is 16.0 (11.7–20.3) mL/min.

Question: What about the “FEUA0–24” value [2, 14] of the same compound?
Answer: Its value is 11.2 (7.42–14.9) %.

Question: And the “percent change … 0–6 hour interval” value ([2]; Japanese subjects, 5 mg, day 1 (fasted))?
Answer: The value was 59%.

Question: And the “percent change … 0–6 hour interval” value ([2]; Japanese subjects, 5 mg, day 6 (fed))?
Answer: The value was 114%.

Question: And the “percent change … 0–6 hour interval” value ([2]; Japanese subjects, 5 mg, day 12 (steady-state, fed))?
Answer: The value was −35%.

Question: And the “CLUR0–24” value [2, 15]?
Answer: The value was 19.7 (16.7–22.7) mL/min.

Question: What about the “FEUA0–24” value [2, 15] of the same compound?
Answer: Its value is 13.7 (10.8–16.6) %.

Question: And the “CLUR0–24” value [2, 16]?
Answer: The value was 14.3 (10.7–17.9) mL/min.

Question: And the “FEUA0–24” value [2, 16]?
Answer: Its value is 10.8 (7.87–13.6) %.

Question: What about the “CLUR0–24” value [2, 17] of the same compound?
Answer: Its value is 16.0 (9.88–22.1) mL/min.

Question: And the “FEUA0–24” value [2, 17]?
Answer: The value was 20.5 (11.3–29.6) %.

Question: What about the “percent change … 0–6 hour interval” value ([2]; Japanese subjects, 10 mg, day 1 (fasted)) of the same compound?
Answer: Its value is 114%.

Question: And the “percent change … 0–6 hour interval” value ([2]; Japanese subjects, 10 mg, day 6 (fed))?
Answer: Its value is 131%.

Question: And the “percent change … 0–6 hour interval” value ([2]; Japanese subjects, 10 mg, day 12 (steady-state, fed))?
Answer: Its value is −33%.

Question: What about the “CLUR0–24” value [2, 18] of the same compound?
Answer: The value was 23.9 (14.9–32.9) mL/min.

Question: And the “FEUA0–24” value [2, 18]?
Answer: The value was 16.0 (10.7–21.2) %.

Question: What about the “CLUR0–24” value [2, 19] of the same compound?
Answer: The value was 15.0 (6.40–23.6) mL/min.

Question: And the “FEUA0–24” value [2, 19]?
Answer: Its value is 14.5 (7.08–22.0) %.

Question: And the “CLUR0–24” value [2, 20]?
Answer: Its value is 12.1 (4.04–20.2) mL/min.

Question: And the “FEUA0–24” value [2, 20]?
Answer: Its value is 9.61 (2.96–16.3) %.

Question: And the “percent change … 0–6 hour interval” value ([2]; Japanese subjects, 15 mg, day 1 (fasted))?
Answer: The value was 77%.

Question: What about the “percent change … 0–6 hour interval” value ([2]; Japanese subjects, 15 mg, day 6 (fed)) of the same compound?
Answer: The value was 49%.

Question: What about the “percent change … 0–6 hour interval” value ([2]; Japanese subjects, 15 mg, day 12 (steady-state, fed)) of the same compound?
Answer: Its value is 6%.

Question: What about the “CLUR0–24” value [2, 21] of the same compound?
Answer: Its value is 20.6 (13.7–27.4) mL/min.

Question: And the “FEUA0–24” value [2, 21]?
Answer: The value was 13.2 (8.45–17.9) %.

Question: What about the “CLUR0–24” value [2, 22] of the same compound?
Answer: The value was 15.3 (7.35–23.3) mL/min.

Question: What about the “FEUA0–24” value [2, 22] of the same compound?
Answer: Its value is 10.4 (4.84–16.0) %.

Question: What about the “CLUR0–24” value [2, 23] of the same compound?
Answer: The value was 18.6 (8.95–28.2) mL/min.

Question: What about the “FEUA0–24” value [2, 23] of the same compound?
Answer: The value was 11.7 (6.44–17.0) %.

Question: And the “percent change from baseline in AeUR over 0–6 hours” value (shortened to “percent change … over 0–6 hours”) ([2]; 10 mg, day 1)?
Answer: The value was 70%.

Question: And the “percent change … over 0–6 hours” value ([2]; 10 mg, day 6)?
Answer: Its value is 141%.

Question: And the “percent change … over 0–6 hours” value ([2]; 10 mg, day 12)?
Answer: Its value is -41%.

Reference: article PMC6018888 (Drug Design, Development and Therapy, 2018)
